Results gathered from unrelated publications.
Values after ≈ are worked out from the molar mass of the structure shown.

SMILES | tested on | test | system | setting | measurement | result
O=C(O)CN1C(=O)/C(=C/c2ccc(-c3ccc(N(c4ccccc4)c4ccccc4)cc3)c3ccccc23)SC1=S | Staphylococcus epidermidis | microbial growth, broth dilution | ATCC12228 |  | MIC | 500 µg/mL (≈ 873 µM)
CC1(C)CC[C@]2(NC(=O)N[C@H]3C(O)O[C@H](CO)[C@@H](O)[C@@H]3O)CC[C@]3(C)C(=CC[C@@H]4[C@@]5(C)CC[C@@H]6OC(C)(C)OC[C@@]6(C)[C@@H]5CC[C@]43C)[C@@H]2C1 (some centres unmarked) | Leishmania mexicana | parasite growth, resazurin |  | 50 µM, amastigote | inhibition | 97.2%
O=C(O)CN1C(=O)/C(=C/c2c3ccccc3c(-c3ccc(N(c4ccccc4)c4ccccc4)cc3)c3ccccc23)NC1=S | Staphylococcus epidermidis | microbial killing, broth dilution | ATCC12228 |  | MBC | > 1000 µg/mL
CC1(C)CC[C@]2(CO)CC[C@]3(C)C(=CC[C@@H]4[C@@]5(C)CC[C@@H]6O[C@H]([C@H](O)[C@@H](O)[C@H](O)[C@H](O)CO)OC[C@@]6(C)[C@@H]5CC[C@]43C)[C@@H]2C1 | Leishmania mexicana | parasite growth, resazurin |  | 50 µM, amastigote | inhibition | 99.1%
O=C1NC(=S)S/C1=C\c1c2ccccc2c(-c2ccc(N(c3ccccc3)c3ccccc3)cc2)c2ccccc12 | Staphylococcus epidermidis | microbial killing, broth dilution | ATCC12228 |  | MBC | > 1000 µg/mL
Cc1ccc(-c2nc3ccccc3s2)cc1NC(=O)c1cc([N+](=O)[O-])ccc1Cl | Leishmania mexicana | parasite growth | J774.A1 | intracellular, amastigote | EC50 | > 10000 nM
CC1(C)CC[C@]2(CO)CC[C@]3(C)C(=CC[C@@H]4[C@@]5(C)CC[C@@H]6O[C@H]([C@H](O)[C@@H](O)[C@H](O)CO)OC[C@@]6(C)[C@@H]5CC[C@]43C)[C@@H]2C1 | Leishmania mexicana | parasite growth, resazurin |  | 50 µM, amastigote | inhibition | 98.7%
O=c1c(O[C@@H]2O[C@H](CO)[C@@H](O)[C@H](O)[C@H]2O)c(-c2ccc(O)cc2)oc2cc(O)cc(O)c12 |  | tubulin polymerisation, inhibitor |  | 10 µM | inhibition | 21.2%
O=C(O)CN1C(=O)/C(=C/c2ccc(-c3ccc(N(c4ccccc4)c4ccccc4)cc3)c3ccccc23)NC1=S | Staphylococcus epidermidis | microbial killing, broth dilution | ATCC12228 |  | MBC | > 1000 µg/mL
CC(=O)O[C@@H]1c2c(ccc3ccc(=O)oc23)OC(C)(C)[C@@H]1OC(=O)C1(C)OC1C (some centres unmarked) |  | tubulin polymerisation, inhibitor |  | 10 µM | inhibition | 32.8%
O=C(Nc1cnc(Cl)c(Cl)c1)c1cc([N+](=O)[O-])c(F)cc1F | Leishmania mexicana | parasite growth | J774.A1 | intracellular, amastigote | EC50 | 220 nM
CC1(C)CC[C@]2(C(=O)O)CC[C@]3(C)C(=CC[C@@H]4[C@@]5(C)CC[C@@H]6OCOC[C@@]6(C)[C@@H]5CC[C@]43C)[C@@H]2C1 | Leishmania mexicana | parasite growth, resazurin |  | 50 µM, amastigote | inhibition | 97.5%
O=C1NC(=S)S/C1=C\c1ccc(-c2ccc(N(c3ccccc3)c3ccccc3)cc2)cc1 | Staphylococcus epidermidis | microbial growth, broth dilution | ATCC12228 |  | MIC | 125 µg/mL (≈ 269 µM)
CC[C@H](CC[C@@H](C)[C@H]1CC[C@H]2[C@@H]3CC=C4C[C@@H](O[C@@H]5O[C@H](CO)[C@@H](O)[C@H](O)[C@H]5O)CC[C@]4(C)[C@H]3CC[C@]12C)C(C)C |  | tubulin polymerisation, inhibitor |  | 10 µM | inhibition | 14.4%
CN(C[C@H](O)[C@@H](O)[C@H](O)[C@H](O)CO)C(=O)N[C@]12CCC(C)(C)C[C@H]1C1=CC[C@@H]3[C@@]4(C)CC[C@@H]5OC(C)(C)OC[C@@]5(C)[C@@H]4CC[C@@]3(C)[C@]1(C)CC2 | Leishmania mexicana | parasite growth, resazurin |  | 50 µM, amastigote | inhibition | 99%
O=c1cc(-c2ccc(O)c(O)c2)oc2cc(O)cc(O)c12 |  | tubulin polymerisation, inhibitor |  | 10 µM | inhibition | 26.2%
COc1cc(-c2ccc(-c3ccc(C(=N)N)nc3)s2)cc(OC)c1OC | HOP-62 | cell growth or viability, SRB |  |  | GI50 | 2790 nM
O=c1ccc2cc3ccoc3cc2o1 |  | tubulin polymerisation, inhibitor |  | 10 µM | inhibition | 30.1%
CC(=O)N1CCN(C(=O)N[C@]23CCC(C)(C)C[C@H]2C2=CC[C@@H]4[C@@]5(C)CC[C@@H]6OC(C)(C)OC[C@@]6(C)[C@@H]5CC[C@@]4(C)[C@]2(C)CC3)CC1 | Leishmania mexicana | parasite growth, resazurin |  | 50 µM, amastigote | inhibition | 100%
CC1(C)CC[C@]2(C)CC[C@]3(C)[C@H]4CC=C5[C@@H](CC[C@H](O)C5(C)C)[C@]4(C)CC[C@@]3(C)[C@@H]2C1 |  | tubulin polymerisation, inhibitor |  | 10 µM | inhibition | 17%
Cc1ccc(-c2nc3ccccc3s2)cc1NC(=O)c1cc([N+](=O)[O-])ccc1O | Leishmania mexicana | parasite growth | J774.A1 | intracellular, amastigote | EC50 | > 10000 nM
Nc1ncnc2c1ncn2[C@@H]1O[C@H](CO)[C@@H](O)[C@H]1O |  | tubulin polymerisation, inhibitor |  | 10 µM | inhibition | 17.9%
C[C@@H]1O[C@@H](C[C@@H]2OC[C@@]3(C)[C@@H]4CC[C@]5(C)[C@H](CC=C6[C@@H]7CC(C)(C)CC[C@]7(C(=O)O)CC[C@]65C)[C@@]4(C)CC[C@@H]3O2)[C@@H](O)[C@H](O)[C@@H]1O | Leishmania mexicana | parasite growth, resazurin |  | 50 µM, amastigote | inhibition | 99.2%
